In ChEMBL document CHEMBL1255219, “Discovery of a β-d-2'-deoxy-2'-α-fluoro-2'-β-C-methyluridine nucleotide prodrug (PSI-7977) for the treatment of hepatitis C virus” (J Med Chem, 2010):

Columns and labels:
CCRF-CEM [1] = assay: Cytotoxicity against human CEM cells assessed as inhibition of ribosomal DNA up to 100 uM; type: cell-based
In short: (§1)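 CEM or HepG2 cells at 1 × 10^4 per well, compound serially diluted from 100 μM, 14 days at 37 °C, 5% CO2. Medium with compound renewed on days 7 and 11. Total DNA extracted; mitochondrial COXII DNA and rDNA measured by multiplex quantitative PCR. ΔCt converted to log reduction, inhibition relative to untreated cells, and the 90% inhibitory concentration reported.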

CCRF-CEM [2] = assay: Cytotoxicity against human CEM cells assessed as inhibition of mitochondrial DNA up to 100 uM; type: cell-based; in short: as §1
Hepatitis C virus [3] = assay: Antiviral activity against HCV expressing NS5B polymerase S282T mutation infected in clone A cells; type: functional, Hepacivirus hominis
In short: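 Replicon cells seeded at 1500 (clone A) or 3000 (ET-lunet) per well. Serially diluted compound added in medium without G418, 4 days at 37 °C, 5% CO2. HCV RNA measured by real-time RT-PCR as ΔCt versus no-drug control. EC90 calculated; fold change of S282T mutant versus wild-type replicon EC90. At least three independent experiments.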

[4] = system: Hepatitis C virus NS5B S96T/N142T mutant; assay: Antiviral activity against HCV expressing NS5B polymerase S96T/N142T mutation infected in human ET-lunet cells
Hepatitis C virus [5] = assay: Antiviral activity against HCV infected in human ET-lunet cells; type: functional, Hepacivirus hominis
In short: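 ET-lunet replicon cells seeded at 3000 cells/well. Compounds serially diluted in culture medium without G418 and added to cells, which were incubated 4 days at 37 °C in 5% CO2. HCV RNA replication measured by quantitative real-time RT-PCR as ΔCt against the mean no-drug control threshold cycle. EC90, the concentration giving 90% inhibition, was calculated.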

Hepatitis C virus [6] = assay: Antiviral activity against HCV infected in human clone A cells; type: functional, Hepacivirus hominis
In short: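 Clone A replicon cells seeded at 1500 cells/well. Compounds serially diluted in G418-free culture medium and added, then incubated 4 days at 37 °C in 5% CO2. HCV RNA quantified by real-time RT-PCR as ΔCt relative to the mean no-drug control.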

[7] = Cytotoxicity against HuH7 cells at 100 uM; type: cell-based; settings: human, huh-7, 100 µM
In short: (§2)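 Huh7, HepG2 and BxPC3 cells at 2 × 10^3 per well, CEM at 5 × 10^3 per well. Compound serially diluted from 100 μM, 8 days at 37 °C. MTS added for 2 h, absorbance read at 490 nm with medium-only blanks. CC50 taken relative to untreated cells.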

Rattus norvegicus [8] = assay: Toxicity in rat assessed as change in macroscopic pathology at 50 to 1800 mg/kg, po after 14 days; type: organism-based; parameters: dose 50-1800 mg/kg, route oral; settings: in vivo, 336 h
In short: (§3)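 Rats (CD SD, 4–5 weeks, 76–100 g) given a single oral dose of 50, 300 or 1800 mg/kg, or vehicle (30% PEG400/30% Tween 20/20% corn oil/20% water). Observed daily for 14 days with daily body weights. Necropsy on day 15 with macroscopic examination and liver and paired kidney weights.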

HepG2 = assay: Cytotoxicity against human HepG2 cells at 100 uM; type: cell-based; settings: hepg2, 100 µM; in short: as §2
[9] = Half life in human liver S9 fraction at 100 uM; type: ADME, subcellular
In short: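 Compound at 100 μM in 50 mM K2HPO4 pH 7.4 with 5 mM MgCl2. Started with 4 mg/mL human liver S9 at 37 °C. Samples at 0–24 h quenched with acetonitrile. Parent remaining measured by LC/MS/MS peak area relative to 0 h, and half-life calculated.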

[10] = Half life in simulated gastric fluid at pH 1.2 at 50 ug/mL; type: physicochemical
In short: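 Compound at 50 μg/mL in simulated gastric fluid (pH 1.2) or simulated intestinal fluid (pH 7.5), 37 °C, 20 h. Injected by reverse-phase HPLC every 2 h, peak area at 260 nm. Percent parent remaining relative to 0 h, giving half-life.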

Rattus norvegicus [11] = assay: Cmax in rat liver assessed as 2'-F-2'-C-Methyluridine-5''-TP level at 50 mg/kg, po; type: ADME, organism-based; parameters: dose 50 mg/kg, route oral; settings: in vivo
In short: (§4)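 Rats given a single oral gavage dose of 50 mg/kg in 0.5% carboxymethylcellulose sodium, 5 mL/kg. Livers taken at 0.5, 1, 2, 4, 6 and 12 h after CO2 sacrifice and ice-cold saline perfusion, then snap-frozen. Homogenized in 3 volumes of cold 70% methanol with 20 mM EDTA/EGTA. Triphosphate measured by LC/MS/MS (ESI, MRM negative mode), noncompartmental analysis.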

[12] = Cytotoxicity against human myeloid progenitor cells after 14 to 16 days
[13] = Half life in simulated intestinal fluid of pH 7.5 at 50 ug/mL; type: physicochemical
In short: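 Compound at 50 μg/mL in simulated gastric fluid (pH 1.2) or simulated intestinal fluid (pH 7.5), 37 °C, 20 h. Injected by reverse-phase HPLC every 2 h, peak area at 260 nm.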

Rattus norvegicus [14] = assay: AUC (0 to infinity) in rat liver assessed as 2'-F-2'-C-Methyluridine-5''-TP level at 50 mg/kg, po; type: ADME, organism-based; parameters: time infinity, dose 50 mg/kg, route oral; settings: in vivo; in short: as §4
[15] = AUC (0 to t) in cynomolgus monkey plasma at 50 mg/kg, po qd for 4 days; type: ADME, organism-based, Macaca fascicularis; parameters: dose 50 mg/kg, route oral
In short: (§5)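 Oral gavage (dog gastric, monkey nasogastric), 50 mg/kg in 20% w/v hydroxypropyl-β-cyclodextrin in water, 2.5 mL/kg, once daily for 4 consecutive days. Blood sampled into K2EDTA at 1, 2, 4, 6, 12 and 24 h postdose on day 3. Prodrug in plasma quantified by LC/MS/MS, noncompartmental analysis.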

[16] = Cytotoxicity against human BxPC3 cells at 100 uM; type: cell-based; settings: bxpc-3, 100 µM; in short: as §2
Rattus norvegicus [17] = assay: Tmax in rat liver assessed as 2'-F-2'-C-Methyluridine-5''-TP level at 50 mg/kg, po; type: ADME, organism-based; parameters: dose 50 mg/kg, route oral; settings: in vivo; in short: as §4
Cynomolgus monkey [18] = assay: Metabolic stability in cynomolgus monkey liver assessed as 2'-F-2'-C-Methyluridine-5''-triphosphate level at 50 mg/kg, po; type: ADME, organism-based, Macaca fascicularis; parameters: dose 50 mg/kg, route oral; settings: in vivo
In short: (§6)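 Dogs and cynomolgus monkeys gavaged once daily with 50 mg/kg in 20% w/v hydroxypropyl-β-cyclodextrin for 4 days. At 4 h postdose on day 4, under pentobarbital, the liver was perfused with ice-cold saline via a portal cannula. Five lobe samples were snap-frozen and homogenized in 3 volumes of cold 70% methanol with 20 mM EDTA/EGTA. Prodrug and triphosphate measured by LC/MS/MS.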

[19] = Cmax in cynomolgus monkey plasma at 50 mg/kg, po qd for 4 days; type: ADME, organism-based, Macaca fascicularis; parameters: dose 50 mg/kg, route oral; in short: as §5
[20] = Tmax in cynomolgus monkey plasma at 50 mg/kg, po qd for 4 days; type: ADME, organism-based, Macaca fascicularis; parameters: dose 50 mg/kg, route oral; in short: as §5
Rattus norvegicus [21] = assay: Toxicity in rat assessed as change in kidney weight at 50 to 1800 mg/kg, po after 14 days; type: organism-based; parameters: dose 50-1800 mg/kg, route oral; settings: in vivo, 336 h; in short: as §3
[22] = AUC (0 to infinity) in cynomolgus monkey plasma at 50 mg/kg, po qd for 4 days; type: ADME, organism-based, Macaca fascicularis; parameters: time infinity, dose 50 mg/kg, route oral; in short: as §5
Canis familiaris [23] = assay: Metabolic stability in dog liver assessed as 2'-F-2'-C-Methyluridine-5''-triphosphate level at 50 mg/kg, po; type: ADME, organism-based, Canis lupus familiaris; parameters: dose 50 mg/kg, route oral; settings: in vivo; in short: as §6
Rattus norvegicus [24] = assay: AUC (0 to t) in rat liver assessed as 2'-F-2'-C-Methyluridine-5''-TP level at 50 mg/kg, po; type: ADME, organism-based; parameters: dose 50 mg/kg, route oral; settings: in vivo; in short: as §4
Homo sapiens = species on record: Homo sapiens; assay: Half life in human plasma at 100 uM
Hepatitis C virus [25] = assay: Antiviral activity against HCV infected in human clone A cells assessed as inhibition of cellular rRNA replication at 50 uM; type: functional, Hepacivirus hominis
Cynomolgus monkey [26] = assay: Metabolic stability in cynomolgus monkey liver assessed as prodrug level at 50 mg/kg, po; type: ADME, organism-based, Macaca fascicularis; parameters: dose 50 mg/kg, route oral; settings: in vivo; in short: as §6
Rattus norvegicus [27] = assay: Toxicity in rat assessed as change in body weight at 50 to 1800 mg/kg, po after 14 days; type: organism-based; parameters: dose 50-1800 mg/kg, route oral; settings: in vivo, 336 h; in short: as §3
CCRF-CEM [28] = assay: Cytotoxicity against human CEM cells at 100 uM; type: cell-based; in short: as §2
Rattus norvegicus [29] = assay: Toxicity in rat assessed as mortality at 50 to 1800 mg/kg, po after 14 days; type: organism-based; parameters: dose 50-1800 mg/kg, route oral; settings: in vivo, 336 h; in short: as §3
[30] = AUC (0 to infinity) in dog plasma at 50 mg/kg, po qd for 4 days; type: ADME, organism-based, Canis lupus familiaris; parameters: time infinity, dose 50 mg/kg, route oral; in short: as §5
[31] = AUC (0 to t) in dog plasma at 50 mg/kg, po qd for 4 days; type: ADME, organism-based, Canis lupus familiaris; parameters: dose 50 mg/kg, route oral; in short: as §5
[32] = Tmax in dog plasma at 50 mg/kg, po qd for 4 days; type: ADME, organism-based, Canis lupus familiaris; parameters: dose 50 mg/kg, route oral; in short: as §5
[33] = Cytotoxicity against human erythroid progenitor cells after 14 to 16 days
[34] = Permeability by PAMPA assay; type: ADME; settings: read-out: permeability
In short: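 PAMPA with a lecithin-in-dodecane (20 mg/mL) coated filter donor. Donor held 200 μg/mL compound in PBS pH 7.4 with 2% DMSO; acceptor held PBS with 2% DMSO. Left 24 h. Donor and acceptor concentrations measured by LC/MS/MS (MRM), and Pe calculated from concentrations, volumes, filter area and time.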

Rattus norvegicus [35] = assay: Toxicity in rat assessed as change in liver weight at 50 to 1800 mg/kg, po after 14 days; type: organism-based; parameters: dose 50-1800 mg/kg, route oral; settings: in vivo, 336 h; in short: as §3
[36] = Cmax in dog plasma at 50 mg/kg, po qd for 4 days; type: ADME, organism-based, Canis lupus familiaris; parameters: dose 50 mg/kg, route oral; in short: as §5
Canis familiaris [37] = assay: Metabolic stability in dog liver assessed as prodrug level at 50 mg/kg, po; type: ADME, organism-based, Canis lupus familiaris; parameters: dose 50 mg/kg, route oral; settings: in vivo; in short: as §6
[38] = Cytotoxicity against human HepG2 cells assessed as inhibition of ribosomal DNA; type: cell-based; in short: as §1
[39] = Cytotoxicity against human HepG2 cells assessed as inhibition of mitochondrial DNA; type: cell-based; in short: as §1

SMILES: CC(C)OC(=O)[C@H](C)N[P@@](=O)(OC[C@H]1O[C@@H](n2ccc(=O)[nH]c2=O)[C@](C)(F)[C@@H]1O)Oc1ccccc1
- Activity (CCRF-CEM [1]): Non-toxic
- Activity (CCRF-CEM [2]): Non-toxic
- EC90 (Hepatitis C virus [3]): > 100 µM
- EC90 [4]: 1300 nM
- EC90 (Hepatitis C virus [5]): 3300 nM
- EC90 (Hepatitis C virus [6]; Hepatitis C virus): 7500 nM

SMILES: COC(=O)[C@H](C)NP(=O)(OC[C@H]1O[C@@H](n2ccc(=O)[nH]c2=O)[C@](C)(F)[C@@H]1O)Oc1ccccc1 (stereo partly drawn)
- Activity [7]: Non-toxic
- Activity (Rattus norvegicus [8]): Non-toxic
- Activity (HepG2): Non-toxic
- half-life at 100 µM [9]: 10.8 min
- half-life at 50 ug/mL [10]: 930 min
- Cmax (Rattus norvegicus [11]): 1985 ng/g
- IC50 [12]: > 50 µM
- half-life at 50 ug/mL [13]: > 1200 min
- AUC (Rattus norvegicus [14]): 18968 ng·h/g
- AUC(0-t) at 96 h [15]: 27 ng·h/mL
- Activity [16]: Non-toxic
- Tmax (Rattus norvegicus [17]): 6 h
- Drug uptake (Cynomolgus monkey [18]): 26 ng/g
- Cmax [19]: 19 ng/mL
- Tmax [20]: 15 min
- Activity (Rattus norvegicus [21]): Non-toxic
- AUC(0-inf) [22]: 34 ng·h/mL
- Drug uptake (Canis familiaris [23]): 4960 ng/g
- AUC (Rattus norvegicus [24]): 14206 ng·h/g
- half-life at 100 µM (Homo sapiens): 1000 min
- inhibition at 50 µM (Hepatitis C virus [25]): 0%
- Drug uptake (Cynomolgus monkey [26]): 4.66 ng/g
- Activity (Rattus norvegicus [27]): Non-toxic
- Activity (CCRF-CEM [28]): Non-toxic
- Activity (Rattus norvegicus [29]): Non-toxic
- AUC(0-inf) [30]: 420 ng·h/mL
- AUC(0-t) at 96 h [31]: 418 ng·h/mL
- Tmax [32]: 1 h
- IC50 [33]: > 50 µM
- Papp [34]: 0.007 ×10⁻⁶ cm/s
- Activity (Rattus norvegicus [35]): Non-toxic
- EC90 (Hepatitis C virus [6]; Hepatitis C virus): 910 nM
- Cmax [36]: 317 ng/mL
- Drug uptake (Canis familiaris [37]): 5.24 ng/g

SMILES: CC(C)OC(=O)[C@H](C)N[P@](=O)(OC[C@H]1O[C@@H](n2ccc(=O)[nH]c2=O)[C@](C)(F)[C@@H]1O)Oc1ccccc1 [SOFOSBUVIR]
- Activity (CCRF-CEM [1]): Non-toxic
- CC90 [38]: 68.6 µM
- CC90 [39]: 72.1 µM
- Activity (CCRF-CEM [2]): Non-toxic
- EC90 (Hepatitis C virus [3]): 7.8 µM
- EC90 [4]: 110 nM
- EC90 (Hepatitis C virus [5]): 230 nM
- EC90 (Hepatitis C virus [6]): 420 nM
